Fewer inactive variants are shown than the library holds.
B1: tRNA (parent)
chain: GUUCCGUUGGCGUAAUGGUAACGCGUCUCCCUCCUAAGGAGAAGACUGCGGGUUCGAGUCCCGUACGGAACG

Variants of: B1
Assay: yeast fitness relative to wild type (ratio to wild type); higher = fitter; tRNA-Arg(CCU), competitive growth, 37 C, YPD
How it was run: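 The tRNA-Arg(CCU) gene variants were made by chemical synthesis with a 3% per-site mutation rate at 69 sites and inserted at the native genomic locus of Saccharomyces cerevisiae. After pooling, the strains were competed in YPD at 37°C for 24 hours in six parallel replicates. Gene amplicons from the start population and each end population were read by 100-nucleotide paired-end sequencing, and Darwinian fitness relative to wild type was taken from genotype frequency changes. Genotypes needed ≥ 100 starting reads, and estimates < 0.5 were set to 0.5.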

First: C60A C61G
Second: C60A C61U
The yeast fitness of the first is higher: 0.635 for the first, 0.599 for the second.

First: G67U A70U
Second: C62G A70U
The yeast fitness of the first is higher: 0.933 for the first, 0.637 for the second.

First: C62G A70G
Second: C61A A69U
The yeast fitness of the first is lower: 0.752 for the first, 0.816 for the second.

First: C61A A69C
Second: G58C G68A A70G
The yeast fitness of the first is higher: 0.631 for the first, no more than 0.5 for the second.

Going from C61G G68A to C61G G68U, the yeast fitness falls from 0.677 to 0.558.

First: A57G C66G A69U
Second: C62A G67C
The yeast fitness of the first is lower: no more than 0.5 for the first, 0.81 for the second.

Compared with C62A G67A, G63C G67U is lower in yeast fitness: 0.817 for the first, 0.677 for the second.

Going from G63C G67C to C61U A65C G67A G68A, the yeast fitness falls from 0.605 to no more than 0.5.

Going from C60G C62U to A57G G67A A70U, the yeast fitness falls from 0.743 to no more than 0.5.

Going from C66G A70U to U59G A69C, the yeast fitness falls from 0.724 to 0.653.

Compared with U59G A69G, U59C U64C is lower in yeast fitness: 1 for the first, 0.92 for the second.

First: U59C U64A
Second: G58A A70C
The yeast fitness of the first is lower: 0.677 for the first, 1.01 for the second.

Going from G58A A70G to A57G C60U A70U, the yeast fitness falls from 0.949 to no more than 0.5.

Compared with C62U G63A A70C, C66U G67C is higher in yeast fitness: 0.583 for the first, 0.934 for the second.

First: A57C C62A C66A
Second: C62A A70U
The yeast fitness of the first is lower: no more than 0.5 for the first, 0.858 for the second.

Compared with C66A A70U, A57C G58A A70C is lower in yeast fitness: 0.603 for the first, no more than 0.5 for the second.

First: G58C U64A
Second: C60U C61U U64G
The yeast fitness of the first is higher: 0.81 for the first, 0.677 for the second.

Compared with C62A G63A, C62A G63C is higher in yeast fitness: 0.578 for the first, 0.661 for the second.

First: G68A A70C
Second: A57U G68A
The yeast fitness of the first is higher: 0.861 for the first, 0.658 for the second.

Going from A57U G68U to C61U G67C, the yeast fitness rises from 0.769 to 0.892.

First: A57U G63A
Second: A65G G68C
The yeast fitness of the first is lower: 0.681 for the first, 0.859 for the second.

Compared with C61U C66A, C60G C66G A69U is lower in yeast fitness: 0.644 for the first, no more than 0.5 for the second.

Compared with G67C A70U, A57C G63A is lower in yeast fitness: 0.904 for the first, 0.558 for the second.

Compared with G63A G68A, G63A G68C is higher in yeast fitness: 0.843 for the first, 0.883 for the second.

Going from C60G C62G A70G to G58A C62U, the yeast fitness rises from no more than 0.5 to 1.07.

First: G58A C62A
Second: U64G A70C
The yeast fitness of the first is higher: 0.904 for the first, 0.755 for the second.

First: U64C C66A
Second: A57G G67C
The yeast fitness of the first is lower: 0.832 for the first, 0.932 for the second.

Going from C62U G68C to G67A G68A, the yeast fitness rises from 0.812 to 0.85.

First: G58C A70C
Second: G58C A70U
The yeast fitness of the first is lower: 0.923 for the first, 1 for the second.

First: A57U A70G
Second: G58A G67U
The yeast fitness of the first is lower: 0.753 for the first, 0.804 for the second.

First: A57G A70U
Second: U64G G68A
The yeast fitness of the first is higher: 0.937 for the first, 0.678 for the second.

Compared with C66U A70G, C62A A65U C66U is lower in yeast fitness: 0.973 for the first, no more than 0.5 for the second.

First: A65C G67A
Second: A57G C60A
The yeast fitness of the first is higher: 0.692 for the first, 0.636 for the second.

Compared with A57G C60U, A57G C60G is lower in yeast fitness: 0.838 for the first, 0.641 for the second.

First: U59C C62A
Second: A57U G67A
The yeast fitness of the first is lower: 0.75 for the first, 0.84 for the second.

First: G67U A69C
Second: A57G A65U
The yeast fitness of the first is higher: 0.795 for the first, 0.699 for the second.

Going from C61G A69G to C61G A69C, the yeast fitness rises from 0.567 to 0.748.

Going from A65G G67A to U59A A70G, the yeast fitness falls from 1.03 to 0.975.

Going from U59A A70U to C61A A65G, the yeast fitness falls from 0.91 to 0.595.

First: U64G C66U
Second: C62U A65C
The yeast fitness of the first is lower: 0.669 for the first, 0.914 for the second.

Compared with C62U A65G, C60A A65U is lower in yeast fitness: 0.886 for the first, 0.58 for the second.

First: U59A C62A
Second: U59A C62G
The yeast fitness of the first is higher: 0.657 for the first, 0.563 for the second.

Going from C60G C66G to U64G A69C, the yeast fitness rises from 0.576 to 0.616.

First: U64G A69G
Second: G58A G68U
The yeast fitness of the first is lower: 0.789 for the first, 0.835 for the second.

First: C60U G67U
Second: C60U G67C
The yeast fitness of the first is lower: 0.678 for the first, 0.828 for the second.

Compared with U64C A65U, U64C A65G is lower in yeast fitness: 0.928 for the first, 0.86 for the second.

Compared with C60U U64A, U59A G67C is higher in yeast fitness: 0.656 for the first, 0.813 for the second.

Going from C60U A70U to C60U A70C, the yeast fitness rises from 0.655 to 0.732.

Going from C60G C61U G63A to C60U C61A, the yeast fitness rises from no more than 0.5 to 0.659.

First: C60U C61U
Second: G67C A69U
The yeast fitness of the first is lower: 0.717 for the first, 0.896 for the second.

Compared with C62A C66A, C61A U64A A69U is higher in yeast fitness: 0.51 for the first, 0.558 for the second.

Going from G58A C66G to A65U A69U, the yeast fitness rises from 0.943 to 0.967.

Compared with A65U A69C, C60G G63C is lower in yeast fitness: 0.845 for the first, no more than 0.5 for the second.

Compared with A57C C66A, A57C C66U is higher in yeast fitness: 0.624 for the first, 0.652 for the second.

Going from G63C A65G to G63C A65C, the yeast fitness rises from 0.594 to 0.638.

Going from A57G G68A to A57G G68C, the yeast fitness falls from 0.944 to 0.857.

First: C60G C61U
Second: C60G C61G
The yeast fitness of the first is higher: 0.626 for the first, no more than 0.5 for the second.

Going from C60A G67A to U64A A65G G67U, the yeast fitness rises from 0.679 to 0.709.

Going from C60U A69U to C62A A69C, the yeast fitness rises from 0.771 to 0.78.

Going from C62A A69U to U59A A65C, the yeast fitness rises from 0.652 to 0.892.

First: C60G U64C
Second: C66G G68C
The yeast fitness of the first is lower: 0.568 for the first, 0.634 for the second.

First: U64A A65U
Second: C62U G67A
The yeast fitness of the first is lower: 0.718 for the first, 0.849 for the second.

Going from C61A C66U A69C to U64C G67A, the yeast fitness rises from 0.601 to 0.802.

First: U64C G67C
Second: A57G C61U
The yeast fitness of the first is higher: 0.938 for the first, 0.699 for the second.

First: A57G C61G
Second: C62G G63C A65U
The yeast fitness of the first is higher: 0.61 for the first, no more than 0.5 for the second.

Going from C61A A70U to C60U A65C, the yeast fitness rises from 0.673 to 0.764.

First: C60U A65G
Second: C60U A65U
The yeast fitness of the first is higher: 0.86 for the first, 0.816 for the second.

Compared with G58C G67U, A65C A69G is higher in yeast fitness: 0.832 for the first, 0.939 for the second.

First: A65C A69U
Second: A65C A69C
The yeast fitness of the first is higher: 0.921 for the first, 0.727 for the second.

Compared with A57G C62G C66U, G58C U64A A69C is lower in yeast fitness: 0.596 for the first, 0.514 for the second.

First: G58C U64A A69G
Second: C60G A65G
The yeast fitness of the first is lower: 0.61 for the first, 0.755 for the second.

Compared with G58C U59C, A65G C66G is lower in yeast fitness: 0.948 for the first, 0.897 for the second.

Compared with C66A G68C, A57U C62U is lower in yeast fitness: 0.678 for the first, 0.617 for the second.

First: C62G G68A
Second: C62G G68U
The yeast fitness of the first is lower: 0.56 for the first, 0.707 for the second.

Going from C62G G68C to A57U C60G G67A G68C, the yeast fitness falls from 0.592 to no more than 0.5.

Compared with G63C A70C, C60A G63A is lower in yeast fitness: 0.744 for the first, 0.584 for the second.

Going from C61A C62G to C62G A65C, the yeast fitness falls from 0.619 to 0.6.

Compared with C62G A65G, G58C A65U is higher in yeast fitness: 0.811 for the first, 0.88 for the second.

Compared with G58C A65G, G58C A65C is lower in yeast fitness: 0.933 for the first, 0.867 for the second.

Going from A57U A65C to C66A A69U, the yeast fitness falls from 0.865 to 0.693.

Compared with C60U C66A, C60U C66G is higher in yeast fitness: 0.619 for the first, 0.687 for the second.

U59G U64C A65U and A57U A69G A70C cannot be ordered by yeast fitness: no more than 0.5 for the first, no more than 0.5 for the second.

First: A57U A69U A70C
Second: A57G U59C A70G
The yeast fitness of the first is lower: no more than 0.5 for the first, 0.684 for the second.

For G63U C66A A69U, the yeast fitness was no more than 0.5.

From the RNAGym collection of RNA variant scans (doi:10.1126/science.aae0568)
